Assay results published in ChEMBL document CHEMBL3286252, “Synthesis, biological evaluation and structure-activity relationship of new GABA uptake inhibitors, derivatives of 4-aminobutanamides” (Eur J Med Chem, 2014).
The source made the active and inactive calls.

Experiments:
[1] = test system: Mus musculus; test: Anticonvulsant activity against pentylenetetrazole-induced seizure in albino Swiss (CD-1) mouse assessed as decrease in seizure episodes at 30 mg/kg, ip administered 60 mins prior to PTZ challenge; assay type: functional; details: route intraperitoneal
Summary of the method: (§1)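 Male CD-1 mice (18–22 g) given compound or vehicle i.p. 60 min before PTZ 100 mg/kg s.c. Each mouse was then caged alone and watched for 30 min for clonic seizures, meaning whole-body clonus lasting >3 s with loss of righting reflex. Recorded: latency to first clonus, number of seizure episodes, and deaths within 30 min. Analysis: ANOVA/Dunnett or t-test; mortality by Fisher's exact test; 7–10 mice per group.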

[2] = test system: Mus musculus; test: Anticonvulsant activity against pentylenetetrazole-induced seizure in albino Swiss (CD-1) mouse assessed as delay in onset of seizures at 30 mg/kg, ip administered 60 mins prior to PTZ challenge; assay type: functional; details: route intraperitoneal; summary of the method: as §1
[3] = test system: Mus musculus; test: Anticonvulsant activity against pilocarpine-induced seizure in albino Swiss (CD-1) mouse assessed as prolongation of latency time to death at 70 mg/kg, ip administered 60 mins before pilocarpine challenge; assay type: functional; details: route intraperitoneal
Summary of the method: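 Male CD-1 mice dosed i.p. with compound or vehicle (1% Tween 80). Scopolamine butylbromide 1 mg/kg i.p. given 45 min before pilocarpine; pilocarpine 400 mg/kg i.p. given 60 min after compound. Observed 1 h. Latency to tonic-clonic seizure and latency to death recorded, cut-off 60 min. 7–8 mice per group, mean ± SEM, Student's t-test against vehicle.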

[4] = test system: Mus musculus; test: Anticonvulsant activity in albino Swiss (CD-1) mouse assessed as decrease in animals with tonic hind limb extensions at 100 mg/kg by maximal electroshock test; assay type: functional; details: Hindlimb
Summary of the method: (§2)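 Mice received a 25 mA, 0.2 s stimulus through auricular electrodes. The endpoint was tonic extension of the hind limbs after a single shock, scored in vehicle- and drug-treated groups.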

[5] = test system: Mus musculus; test: Anticonvulsant activity in albino Swiss (CD-1) mouse assessed as protection against seizures at 100 mg/kg, ip after 60 mins by electroconvulsive threshold test; assay type: functional, organism-based; design: dose 100 mg/kg
[6] = test system: Mus musculus; test: Anticonvulsant activity against pentylenetetrazole-induced seizure in albino Swiss (CD-1) mouse assessed as decrease in seizure episodes at 15 mg/kg, ip administered 60 mins prior to PTZ challenge; assay type: functional; details: route intraperitoneal; summary of the method: as §1
[7] = Toxicity in albino Swiss (CD-1) mouse assessed as mortality at 100 mg/kg measured after electroshock exposure; assay type: organism-based; design: dose 100 mg/kg; details: in vivo, read-out: Activity
Summary of the method: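 Male CD-1 mice given 100 mg/kg i.p. 60 min before the maximal electroshock test. Stimulus 25 mA for 0.2 s through auricular electrodes; endpoint tonic hind-limb extension. Deaths after the shock compared with the vehicle group.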

[8] = test system: Mus musculus; test: Toxicity in albino Swiss (CD-1) mouse assessed as mortality at 100 mg/kg, ip measured after single electroconvulsive electroshock exposure; assay type: organism-based; design: dose 100 mg/kg, route intraperitoneal; details: in vivo
Summary of the method: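 Male CD-1 mice given 100 mg/kg i.p. 60 min before electroconvulsive threshold testing. Groups shocked at graded currents to give 10–90% of animals with seizures; CS50 for tonic hind-limb extension estimated by log-probit. Mortality noted after a single electroconvulsive shock, compared with controls.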

[9] = test system: Mus musculus; test: Anticonvulsant activity against pentylenetetrazole-induced seizure in albino Swiss (CD-1) mouse assessed as delay in onset of seizures at 15 mg/kg, ip administered 60 mins prior to PTZ challenge; assay type: functional; details: route intraperitoneal; summary of the method: as §1
[10] = test system: Mus musculus; test: Anticonvulsant activity against pentylenetetrazole-induced seizure in albino Swiss (CD-1) mouse assessed as decrease in mortality rate at 30 mg/kg, ip administered 60 mins prior to PTZ challenge; assay type: functional, organism-based; design: dose 30 mg/kg; summary of the method: as §1
[11] = test system: Mus musculus; test: Anticonvulsant activity in albino Swiss (CD-1) mouse assessed as protection against electrically-induced tonic hind limb extension at 30 mg/kg by maximal electroshock test; assay type: functional, organism-based; design: dose 30 mg/kg; details: Hindlimb; summary of the method: as §2
[12] = test system: Mus musculus; test: Anticonvulsant activity against pilocarpine-induced seizure in albino Swiss (CD-1) mouse assessed as prolongation of latency time to seizures at 70 mg/kg, ip administered 60 mins before pilocarpine challenge; assay type: functional; details: route intraperitoneal
Summary of the method: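 CD-1 mice received compound or vehicle (1% Tween 80) i.p. 60 min before pilocarpine 400 mg/kg i.p. Scopolamine butylbromide 1 mg/kg i.p. was given 45 min before pilocarpine. 7–8 mice per group; Student's t-test versus vehicle; mean ± SEM.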

[13] = test system: Mus musculus; test: Anticonvulsant activity against pentylenetetrazole-induced seizure in albino Swiss (CD-1) mouse assessed as decrease in seizure episodes at 100 mg/kg, ip administered 60 mins prior to PTZ challenge; assay type: functional; details: route intraperitoneal
Summary of the method: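 Male CD-1 mice, 18–22 g, given compound or vehicle i.p. 60 min before PTZ 100 mg/kg s.c. Each mouse observed alone for 30 min for clonic seizures: whole-body clonus over 3 s with loss of righting reflex. Read-outs: latency to first clonus, number of seizure episodes, and deaths within 30 min. Groups of 7–10 mice, compared with vehicle.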

[14] = test system: Mus musculus; test: Anticonvulsant activity against pentylenetetrazole-induced seizure in albino Swiss (CD-1) mouse assessed as decrease in mortality rate at 30 to 100 mg/kg, ip administered 60 mins prior to PTZ challenge; assay type: functional, organism-based; summary of the method: as §1
[15] = test system: Mus musculus; test: Anticonvulsant activity against pentylenetetrazole-induced seizure in albino Swiss (CD-1) mouse assessed as prolongation of latency time to first seizure episode at 100 mg/kg, ip administered 60 mins prior to PTZ challenge; assay type: functional; details: route intraperitoneal; summary of the method: as §1
[16] = test system: Mus musculus; test: Anticonvulsant activity in albino Swiss (CD-1) mouse assessed as protection against electrically-induced tonic hind limb extension at 30 to 100 mg/kg measured after single electroshock by maximal electroshock test; assay type: functional, organism-based; details: Hindlimb; summary of the method: as §2
[17] = test system: Mus musculus; test: Anticonvulsant activity against pentylenetetrazole-induced seizure in albino Swiss (CD-1) mouse assessed as prolongation of latency time to first seizure episode at 30 mg/kg, ip administered 60 mins prior to PTZ challenge; assay type: functional, organism-based; design: dose 30 mg/kg; summary of the method: as §1
[18] = test system: Mus musculus; test: Anticonvulsant activity in albino Swiss (CD-1) mouse assessed as current intensity required to induce 50% tonic hind limb extensions at 100 mg/kg, ip after 60 mins by electroconvulsive threshold test (reference value: 6.61 mA); assay type: functional, Hindlimb; details: route intraperitoneal

SMILES | inhibition in vivo at 30 mg/kg [1] [%] | Activity [2] [%] | Activity [3] [%] | inhibition in vivo at 100 mg/kg [4] [%] | Activity [5] | inhibition in vivo at 15 mg/kg [6] [%] | mortality [7] [%] | Activity [8] | Activity [9] [%] | inhibition [10] | Activity [11] | Activity [12] [%] | inhibition in vivo at 100 mg/kg [13] [%] | inhibition [14] | Activity [15] [%] | Activity [16] | Activity [17] | CS50 [18] [mA]
NCCC(C(=O)NCc1ccc(Cl)cc1)N1CCN(C(c2ccccc2)c2ccccc2)CC1 (centres undefined) | 83 | 217 | 71.1 | 44 | inactive | 58 | 65 | Toxic | 58 | Active | inactive | 113.4 |  |  |  |  |  | 
NCCC(C(=O)NCc1ccccc1Cl)N1CCN(C(c2ccccc2)c2ccccc2)CC1 (centres undefined) | 37 |  |  |  |  |  |  |  |  |  |  |  | 53 | Active | 100 | inactive | inactive | 6.22
